# Columns and labels:
# Format in all cases: functional
# Conditions in all cases: read-out: Activity
# CCRF-CEM = test: Growth inhibition of human CCRF-CEM cells assessed as cell growth at 10 uM incubated for 48 hrs by sulforhodamine B assay relative to control
# Method in brief: (§1)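 NCI Developmental Therapeutics Program NCI60 panel. Compounds that were active in the 10 µM one-dose screen went on to dose–response testing. Growth at each concentration is expressed relative to untreated control (100%). GI50 (concentration giving 50% of maximal inhibition of proliferation) and TGI (concentration giving total growth inhibition) were derived from the curves.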
# K562 = test: Growth inhibition of human K562 cells assessed as cell growth at 10 uM incubated for 48 hrs by sulforhodamine B assay relative to control
# Method in brief: (§2)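 Submitted to the NCI Developmental Therapeutics Program for the NCI60 human tumour cell line panel. First screen at a single 10 µM concentration. Read-out is growth relative to untreated control cells set at 100%.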
# A549 = test: Growth inhibition of human A549/ATCC cells assessed as cell growth at 10 uM incubated for 48 hrs by sulforhodamine B assay relative to control; method in brief: as §1
# HOP-62 = test: Growth inhibition of human HOP-62 cells assessed as cell growth at 10 uM incubated for 48 hrs by sulforhodamine B assay relative to control; method in brief: as §2
# HOP-92 = test: Growth inhibition of human HOP-92 cells assessed as cell growth at 10 uM incubated for 48 hrs by sulforhodamine B assay relative to control; method in brief: as §2
# NCI-H23 = test: Growth inhibition of human NCI-H23 cells assessed as cell growth at 10 uM incubated for 48 hrs by sulforhodamine B assay relative to control; method in brief: as §2
# NCI-H522 = test: Growth inhibition of human NCI-H522 cells assessed as cell growth at 10 uM incubated for 48 hrs by sulforhodamine B assay relative to control; method in brief: as §2
# COLO 205 = test: Growth inhibition of human COLO 205 cells assessed as cell growth at 10 uM incubated for 48 hrs by sulforhodamine B assay relative to control; method in brief: as §1
# HCT-15 = test: Growth inhibition of human HCT-15 cells assessed as cell growth at 10 uM incubated for 48 hrs by sulforhodamine B assay relative to control; method in brief: as §2
# HT-29 = test: Growth inhibition of human HT-29 cells assessed as cell growth at 10 uM incubated for 48 hrs by sulforhodamine B assay relative to control; method in brief: as §2
# SF-268 = test: Growth inhibition of human SF-268 cells assessed as cell growth at 10 uM incubated for 48 hrs by sulforhodamine B assay relative to control
# Method in brief: (§3)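 Run by the NCI Developmental Therapeutics Program as part of its 60-line human tumour panel. Each compound tested at a single 10 µM dose. Growth expressed as % relative to untreated control cells (100%).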
# SNB-19 = test: Growth inhibition of human SNB-19 cells assessed as cell growth at 10 uM incubated for 48 hrs by sulforhodamine B assay relative to control; method in brief: as §3
# SNB-75 = test: Growth inhibition of human SNB-75 cells assessed as cell growth at 10 uM incubated for 48 hrs by sulforhodamine B assay relative to control; method in brief: as §3
# U-251 = test: Growth inhibition of human U-251 cells assessed as cell growth at 10 uM incubated for 48 hrs by sulforhodamine B assay relative to control; method in brief: as §3
# M14 = test: Growth inhibition of human M14 cells assessed as cell growth at 10 uM incubated for 48 hrs by sulforhodamine B assay relative to control; method in brief: as §2
# SK-MEL-2 = test: Growth inhibition of human SK-MEL-2 cells assessed as cell growth at 10 uM incubated for 48 hrs by sulforhodamine B assay relative to control; method in brief: as §3
# UACC-257 = test: Growth inhibition of human UACC-257 cells assessed as cell growth at 10 uM incubated for 48 hrs by sulforhodamine B assay relative to control; method in brief: as §3
# UACC-62 = test: Growth inhibition of human UACC-62 cells assessed as cell growth at 10 uM incubated for 48 hrs by sulforhodamine B assay relative to control; method in brief: as §3
# IGROV-1 = test: Growth inhibition of human IGROV-1 cells assessed as cell growth at 10 uM incubated for 48 hrs by sulforhodamine B assay relative to control; method in brief: as §2
# OVCAR-8 = test: Growth inhibition of human OVCAR-8 cells assessed as cell growth at 10 uM incubated for 48 hrs by sulforhodamine B assay relative to control; method in brief: as §3
# SK-OV-3 = test: Growth inhibition of human SK-OV-3 cells assessed as cell growth at 10 uM incubated for 48 hrs by sulforhodamine B assay relative to control; method in brief: as §3
# A498 = test: Growth inhibition of human A498 cells assessed as cell growth at 10 uM incubated for 48 hrs by sulforhodamine B assay relative to control; method in brief: as §1
# TK-10 = test: Growth inhibition of human TK-10 cells assessed as cell growth at 10 uM incubated for 48 hrs by sulforhodamine B assay relative to control; method in brief: as §3
# MDA-MB-231 = test: Growth inhibition of human MDA-MB-231 cells assessed as cell growth at 10 uM incubated for 48 hrs by sulforhodamine B assay relative to control; method in brief: as §2
# BT-549 = test: Growth inhibition of human BT-549 cells assessed as cell growth at 10 uM incubated for 48 hrs by sulforhodamine B assay relative to control
# Method in brief: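 NCI Developmental Therapeutics Program NCI60 human tumour cell line panel, one-dose primary screen with every compound at 10 µM. Growth is expressed as % of untreated control cells (100%).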
# CAKI-1 = test: Growth inhibition of human CAKI-1 cells assessed as cell growth at 10 uM incubated for 48 hrs by sulforhodamine B assay relative to control; method in brief: as §1
SMILES,growth at 10 µM (CCRF-CEM) [%],growth at 10 µM (K562) [%],growth at 10 µM (A549) [%],growth at 10 µM (HOP-62) [%],growth at 10 µM (HOP-92) [%],growth at 10 µM (NCI-H23) [%],growth at 10 µM (NCI-H522) [%],growth at 10 µM (COLO 205) [%],growth at 10 µM (HCT-15) [%],growth at 10 µM (HT-29) [%],growth at 10 µM (SF-268) [%],growth at 10 µM (SNB-19) [%],growth at 10 µM (SNB-75) [%],growth at 10 µM (M14) [%],growth at 10 µM (SK-MEL-2) [%],growth at 10 µM (UACC-257) [%],growth at 10 µM (UACC-62) [%],growth at 10 µM (IGROV-1) [%],growth at 10 µM (OVCAR-8) [%],growth at 10 µM (SK-OV-3) [%],other results
CCOc1ccc(-c2cc(N)n(S(=O)(=O)c3ccc(OC)cc3)n2)cc1,86.8,105,92.5,122,82.2,115,101,116,98.7,105,109,96.3,89.9,120,110,86.6,92.5,96.6,96.6,114,growth at 10 µM (U-251): 101%; growth at 10 µM (A498): 92.5%; growth at 10 µM (TK-10): 130%; growth at 10 µM (MDA-MB-231): 92.4%; growth at 10 µM (BT-549): 111%
Nc1c(C(=O)N(c2ccccc2)c2ccccc2)sc2nc3c(cc12)C(=O)CCC3,96.1,113,90.2,99.3,103,101,103,109,89.5,84.5,99.8,104,108,94.2,117,106,109,103,105,108,growth at 10 µM (A498): 76.3%; growth at 10 µM (TK-10): 113%; growth at 10 µM (MDA-MB-231): 85.9%; growth at 10 µM (BT-549): 55.4%
CC(C)N1CCc2nc3sc(C(=O)Nc4ccccc4)c(N)c3cc2C1,100,97.8,89.8,94.1,55.6,97.9,104,102,101,103,113,105,69.1,108,114,95.1,103,100,95.9,113,growth at 10 µM (U-251): 92.7%; growth at 10 µM (A498): 67.5%; growth at 10 µM (TK-10): 127%; growth at 10 µM (MDA-MB-231): 95.2%; growth at 10 µM (BT-549): 106%
COc1ccc(S(=O)(=O)n2ccc(-c3ccc4c(c3)CCC(C)(C)O4)n2)cc1,58.9,55.6,74,112,61.4,59.6,55.6,107,97.6,84.5,94.7,87.1,84,86.5,84.4,57.4,50.5,90.8,83.8,90.4,growth at 10 µM (U-251): 84.2%; growth at 10 µM (A498): 89.1%; growth at 10 µM (CAKI-1): 63.3%; growth at 10 µM (TK-10): 68.2%; growth at 10 µM (MDA-MB-231): 87.7%; growth at 10 µM (BT-549): 65.5%
CC(=O)c1cccc(NC(=O)c2sc3nc4c(cc3c2N)C(=O)CCC4)c1,99.7,79.8,92.8,97.9,92.8,98.8,87.1,100,93.7,96.9,110,99.5,94.2,100,103,99.3,98.4,96.2,101,102,growth at 10 µM (A498): 86.9%; growth at 10 µM (TK-10): 89.3%; growth at 10 µM (MDA-MB-231): 100%; growth at 10 µM (BT-549): 93.7%
Cc1cccc(NC(=O)c2sc3nc4c(cc3c2N)CN(Cc2ccccc2)CC4)c1,98.9,109,84.2,110,100,100,114,104,97.5,100,103,110,101,106,129,89.8,110,102,98.2,105,growth at 10 µM (U-251): 85.4%; growth at 10 µM (A498): 85.1%; growth at 10 µM (TK-10): 114%; growth at 10 µM (MDA-MB-231): 113%; growth at 10 µM (BT-549): 79%
